Test results taken from the array DNA melting data of Ke et al. (doi:10.1101/2024.01.08.574731).

How the values were obtained:
[1] = melting temperature; fluorescence melt of hairpins on a sequencing array, two-state fit, raised by 9.35 °C to match UV melts; settings: sodium 0.088 M
Summary of the method: (§1)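 With Cy3 and quencher oligos annealed, library hairpins on a sequenced MiSeq flow cell were imaged for Cy3 fluorescence in 50 mM Na-HEPES pH 8.0, 25 mM NaCl, in 2.5 °C steps up to 60 °C. Melting temperature and folding enthalpy were derived from bootstrapped two-state fits of signals normalised to pre-quench Cy3 and to control constructs. Four replicates were combined by inverse variance, with fitted temperatures raised by 9.35 °C to match UV melts.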

[2] = folding enthalpy; higher = less favourable; fluorescence melt of hairpins on a sequencing array, two-state fit; settings: sodium 0.088 M
Summary of the method: as §1

Sequence | Tm [1] | folding enthalpy [2]
GATCGTTGAGACGATC ((((((....)))))) | 58.1 °C | -165 kJ/mol
GGCCTACGAAAGTAGCC (((.(((....)))))) | 53.6 °C | -93.9 kJ/mol
GGCATCGCGAAAGCGGCC (((..(((....)))))) | 54.9 °C | -72.8 kJ/mol
GTGCCAACGAAAGTTCAC (((..(((....)))))) | 36.3 °C | -18.3 kJ/mol
GCGAAGCGAAAGCTGCGC (((.(((....))).))) | 67.7 °C | -98.9 kJ/mol
GTTTCCGGAAACGGAAAC (((((((....))))))) | 64.6 °C | -194 kJ/mol
GGTTGTGGAAACATAACC ((((.((....)).)))) | 45.9 °C | -155 kJ/mol
GCGTTTTAACGC ((((....)))) | 57.7 °C | -111 kJ/mol
GATCCCGGCGGGATC ((((((...)))))) | 68.2 °C | -153 kJ/mol
GGTGATGGAAACATCATC (.(((((....))))).) | 47.8 °C | -128 kJ/mol
GTTTACGAAAGTATAAC ((((((....))).))) | 32.4 °C | -53.7 kJ/mol
GATCCACGCGTGGATC ((((((....)))))) | 64.4 °C | -209 kJ/mol
GCGGGGATCCGC ((((....)))) | 68.9 °C | -83.1 kJ/mol
GGTGAGTCGAAAGACACC (((..(((....)))))) | 39.5 °C | -75.1 kJ/mol
GTGACGGGAAACCGTTAC ((.((((....)))).)) | 51.9 °C | -93.1 kJ/mol
GGAGTCGGAAACGGTTCC (((..((....))..))) | 34.6 °C | -113 kJ/mol
GTATCCCGAAAGGGCTAC (((.(((....))).))) | 41.3 °C | -94.2 kJ/mol
GATCATCGTATGATC ((((((...)))))) | 48.5 °C | -137 kJ/mol
GCATGCTCGAAAGAGTGC (((..(((....)))))) | 34.3 °C | -66.2 kJ/mol
GATCATGTTAATGATC ((((((....)))))) | 56.2 °C | -170 kJ/mol
GATCCGCCTTCGGATC ((((((....)))))) | 55.9 °C | -185 kJ/mol
GAGTTTGGAAACGAACTC (((((.(....).))))) | 47.1 °C | -152 kJ/mol
GCCGTGCGAAAGCAGCGC ((..(((....)))..)) | 55.9 °C | -58 kJ/mol

Sequence | Tm [1] | folding enthalpy [2]
GCGCATCGAAAGATTCGC (((.(((....))).))) | 52.2 °C | -163 kJ/mol
GTGTGCCGAAAGGCTCAC (((.(((....))).))) | 61.2 °C | -132 kJ/mol
GCCCACCGAAAGGTCGGC (((.(((....))).))) | 53.5 °C | -169 kJ/mol
GGTATCGGAAACGGTACC ((((.((....)).)))) | 51.6 °C | -170 kJ/mol
GTACGTGGAAACACGTAC (((((((....))))))) | 63.8 °C | -196 kJ/mol
GTTGGCGGAAACGTCAAC ((((.((....)).)))) | 56.8 °C | -153 kJ/mol
GTCCCCGGAAACAGGGAC (((((.(....).))))) | 48.6 °C | -167 kJ/mol
GCTCTGCGAAAGCTGTGC ((.(.((....)).).)) | 43.6 °C | -87.9 kJ/mol
GCTTCGGGAAACCGAAAC (.(((((....))))).) | 40.2 °C | -64.5 kJ/mol
GGTCACCGAAAGGTTACC (((.(((....))).))) | 50.1 °C | -114 kJ/mol
GGCCGCGGAAACGCAGCC (((.(((....))).))) | 61.3 °C | -160 kJ/mol
GTAGGCGAAAGCCCCTAC ((((((....)))..))) | 23.7 °C | -30.5 kJ/mol
GTCCAACGAAAGTTTGAC (((.(((....))).))) | 42 °C | -116 kJ/mol
GGTGTTGGAAACGACACC (((((.(....).))))) | 54.3 °C | -210 kJ/mol
GCTACTCGAAAGAGAGC (((.(((....)))))) | 44.8 °C | -106 kJ/mol
GTCAACGGAAACGTTGGC (.(((((....))))).) | 54.9 °C | -136 kJ/mol
GAGTGAGGAAACTCATTC ((.((((....)))).)) | 38.5 °C | -98.4 kJ/mol
GCGCTTCGAAAGAACCGC (((.(((....))).))) | 46.4 °C | -133 kJ/mol
GTGGACACGAAAGTGCAC (((..(((....)))))) | 45 °C | -75.8 kJ/mol
GCATATCGAAAGATGTGC (((.(((....))).))) | 55.4 °C | -153 kJ/mol
GCGTGGCGACGC ((((....)))) | 65.1 °C | -68.5 kJ/mol
GAATGCGAAAGCATATTC ((((((....)))..))) | 33 °C | -48.5 kJ/mol
GACACCGGAAACGATGTC ((((.((....)).)))) | 45.2 °C | -124 kJ/mol

Sequence | Tm [1] | folding enthalpy [2]
GATCTCTTGAGAGATC ((((((....)))))) | 53.8 °C | -135 kJ/mol
GGCCCACGAAAGTGTGCC (((.(((....))).))) | 58.1 °C | -205 kJ/mol
GTGGCTGGAAACGGCTAC ((.((.(....).)).)) | 44 °C | -101 kJ/mol
GCTGTGCGAAAGCCCAGC ((((.((....)).)))) | 61.8 °C | -118 kJ/mol
GAGAACGGAAACGTTTTC ((.((((....)))).)) | 41.3 °C | -106 kJ/mol
GACGTACGAAAGTAGTC (((.(((....)))))) | 52.8 °C | -142 kJ/mol
GATCTTATAAAAGATC ((((((....)))))) | 40 °C | -107 kJ/mol
GTAACCGAAAGGTACTAC ((((((....)))..))) | 40.8 °C | -70.8 kJ/mol
GCGAGGACGAAAGTCCGC (((..(((....)))))) | 56.2 °C | -35.4 kJ/mol
GATCGTTAAACGATC ((((((...)))))) | 53.2 °C | -145 kJ/mol
GTCCTGCGAAAGCAAGAC (((.(((....))).))) | 48.1 °C | -97.4 kJ/mol
CGAACACGGAAACGTTCG (((..(((....)))))) | 42.7 °C | -136 kJ/mol
GCTTGCGAAAGCAAAAGC ((((((....)))..))) | 52.8 °C | -74.4 kJ/mol
GTTAGCGGAAACGTTGAC ((.(.((....)).).)) | 30 °C | -61.6 kJ/mol
GTGCTCGAAAGAGCCAC ((((((....))).))) | 49 °C | -46.9 kJ/mol
GATCAAACATTGATC ((((((...)))))) | 41.2 °C | -131 kJ/mol
GTTGATACGAAAGTAAAC (((..(((....)))))) | 25.8 °C | -37.3 kJ/mol
GAGAGTCCGAAAGGACTC (((..(((....)))))) | 60.4 °C | -35.8 kJ/mol
GTCGTGACGAAAGTCGAC (((..(((....)))))) | 46.3 °C | -69.2 kJ/mol
GCTGTCGAAAGACAGAGC ((((((....)))..))) | 54.8 °C | -56.9 kJ/mol
GCGGAGCGAAAGCTTAGC ((..(((....)))..)) | 52.3 °C | -59.1 kJ/mol
GTAACAGGAAACTGTTAC (((((((....))))))) | 55.4 °C | -182 kJ/mol
GATCCGTCGGCGGATC ((((((....)))))) | 59 °C | -164 kJ/mol

Sequence | Tm [1] | folding enthalpy [2]
GCTCTCCGAAAGGACAGC (((.(((....))).))) | 41.3 °C | -109 kJ/mol
GTGGTCGAAAGACAGCAC ((((((....)))..))) | 40.6 °C | -70.6 kJ/mol
GAAGCCGAAAGGCGGTTC ((((((....)))..))) | 47.1 °C | -41 kJ/mol
GATCTCTTGCGAGATC ((((((....)))))) | 51.9 °C | -177 kJ/mol
GCAGGAGGAAACTCCTAC (.(((((....))))).) | 37.8 °C | -63.4 kJ/mol
GCGTTAATACGC ((((....)))) | 51.1 °C | -88.4 kJ/mol
GGGACCGAAAGGTAACCC ((((((....)))..))) | 46.1 °C | -79.3 kJ/mol
GCATTCGAAAGAAATGC ((((((....))).))) | 49 °C | -127 kJ/mol
GACTGCGGAAACGCGGTC (((.(((....))).))) | 63.5 °C | -143 kJ/mol
GATCAATATTTGATC ((((((...)))))) | 41.9 °C | -117 kJ/mol
GGCTATCGAAAGATGGCC (((.(((....))).))) | 59.8 °C | -219 kJ/mol
GGTCCAGGAAACTGAACC (((.(((....))).))) | 40 °C | -145 kJ/mol
CGCGGAAGCATCCGCG ((((((....)))))) | 60.3 °C | -115 kJ/mol
GCCTGTCGAAAGACGGC (((.(((....)))))) | 56.5 °C | -130 kJ/mol
GATCGAGTTTTCGATC ((((((....)))))) | 54.2 °C | -175 kJ/mol
GCATGCGAAAGCACTGC ((((((....))).))) | 51.3 °C | -93.3 kJ/mol
GAAAGGGCGAAAGCCTTC (((..(((....)))))) | 24.8 °C | -41.1 kJ/mol
GGCACACGAAAGTGAGCC (((.(((....))).))) | 63.5 °C | -159 kJ/mol
GTCTGACGAAAGTCCGAC (((.(((....))).))) | 49 °C | -119 kJ/mol
GACTCCGGAAACAGAGTC (((((.(....).))))) | 40.1 °C | -153 kJ/mol
GATCACGAAAGTGCATC ((((((....))).))) | 42.8 °C | -89.6 kJ/mol
GATCCGAACCGGATC ((((((...)))))) | 57 °C | -168 kJ/mol
GCGCCCGTGCGC ((((....)))) | 66.5 °C | -43.1 kJ/mol
